FID counter = compounds displacing fluorescent DNA intercalator, primary screen, artefact control for HCV NS3 helicase inhibitor project, biochemical, FID fluorescence; AID 1845, 2009; DNA fluorescent intercalator displacement; inhibition, % at 7.9 µM; actives 0.17% (n = 290,000); in the data active means inhibition above about 37%;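 further: higher means more ethidium bromide displaced from hairpin DNA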
HCV NS3 hel inh = inhibitors of HCV NS3 helicase, primary screen, biochemical, Cy5 molecular beacon fluorescence. Hepatitis C virus NS3 helicase. NS3 helicase DNA unwinding. inhibition, % at 10.9 µM. actives 0.56% (n = 290,000). AID 1800, 2009;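 active means inhibition above the mean of all tested compounds plus 3 SD, set per campaign, cut at about 35% in these data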
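Assay system – hepatitis C virus NS3 helicase domain fragment enzyme · Buffer or medium – MOPS pH 6.5, MgCl2, DTT, Tween20, BSA · Reagent – Cy5/quencher beacon DNA duplex and ATP to start · Compound – single 10.9 µM dose · Timing – 1 h at 25 °C · Technique – Cy5 beacon fluorescence read at start and 1 h · Measure – % inhibition of unwinding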
GPR7 antagonist = GPR7 receptor antagonists, primary screen, cell-based, fluorescence, single concentration; inhibition, % at 4.4 µM; Neuropeptides B/W receptor type 1 (Homo sapiens), P48145; actives 1.1% (n = 290,000); GPR7-expressing cells, fluorescence antagonist assay; in the data active means inhibition above about 16%, passing the limit was not always enough;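 further: cells stimulated with the agonist NPW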
Target sequence (P48145 whole entry, looked up): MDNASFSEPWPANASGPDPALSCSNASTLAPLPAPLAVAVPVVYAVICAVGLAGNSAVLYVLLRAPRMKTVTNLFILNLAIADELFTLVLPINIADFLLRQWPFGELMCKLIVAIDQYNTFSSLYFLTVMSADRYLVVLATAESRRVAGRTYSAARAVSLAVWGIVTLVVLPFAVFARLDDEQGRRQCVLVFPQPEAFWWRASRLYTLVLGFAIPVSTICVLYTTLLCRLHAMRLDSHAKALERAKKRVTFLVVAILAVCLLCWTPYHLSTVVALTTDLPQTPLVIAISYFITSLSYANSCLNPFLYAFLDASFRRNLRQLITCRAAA
DAGLB inh = DAGLB lipase inhibitors, primary screen, biochemical, fluorescence, HTS | Diacylglycerol lipase-beta (Homo sapiens), Q8NCG7 | HEK293T DAGLB membrane lysate, EnzChek fluorogenic substrate | inhibition, % at 5.17 µM | actives 0.059% (n = 340,000) | AID 504411, 2011; in the data active means inhibition above about 34%
GRK2 inh = compounds blocking aptamer binding on GRK2 – biochemical, human GRK2, bead flow cytometry, HTS, primary screen; Beta-adrenergic receptor kinase 1 (Homo sapiens), P25098; FAM-aptamer displacement from GRK2; inhibition of aptamer binding, % at 10 µM; actives 0.59% (n = 330,000);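 active means inhibition of aptamer binding above 40%, roughly 3 SD of noise, on plates passing a quality check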;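 further: median bead fluorescence of bound FAM aptamer so fluorescent compounds give negative values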
HCV core dimer = inhibitors of HCV core protein dimerization, primary screen, biochemical, TR-FRET, high-throughput. TR-FRET GST/Flag-core106 dimerization, 1536-well. actives 0.33% (n = 300,000). inhibition, % at 5 µM;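 active means inhibition above the mean of all tested compounds plus 3 SD, set per screening campaign, cut at about 45% in these data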
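System – GST-tagged and Flag-tagged HCV core protein residues 1-106 · Repeats – one well for each compound · Technique – TR-FRET 671 and 617 nm emission · Doses – one concentration, 5 µM, in 0.5% DMSO · Times – 4 h, 22.5 °C incubation · Also added – Eu donor and XL665 acceptor anti-tag antibodies · Measure – percent inhibition of core106 dimerization signal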
Of the large screens only hits and unclear results are named; the others gave an inactive call. An excerpt weighted towards active compounds, which were near 2.2% of everything screened.

CCOc1ccccc1C(=O)Nc1cc(C)ccc1NC(=O)c1ccco1	none
Cc1ccc[n+](CC(=O)c2ccccc2)c1	none (no result: DAGLB inh)
COc1ccc(C(=O)Nc2ccc(Nc3ccccc3)cc2)cc1[N+](=O)[O-]	none
C#CCOCCOCCOCCNc1nc(N2CCN(C(=O)[C@H](CCCCN)n3cc([C@@H](N)CO)nn3)CC2)nc(N2CCN(C(=O)[C@H](Cc3ccc(O)cc3)n3cc([C@@H](N)CC(C)C)nn3)CC2)n1	FID counter 54.1
O=c1c2c3c(sc2[nH]c(=S)n1Cc1ccco1)CCC3	HCV core dimer 48
Cn1nnnc1SCC(=O)Nc1ccccc1-c1ccccc1	GPR7 antagonist 15.8
OC(COc1ccc(CNCCc2ccc(C(F)(F)F)cc2)cc1)CN1CCCCC1 (stereo unspecified)	FID counter 42
C[C@]12c3[nH]c4ccccc4c3CCN1C(=O)C(CC(=O)NCCc1ccccn1)C[C@@H]2C(=O)N1CCOCC1 (stereo partly specified)	GRK2 inh 81 (no result: FID counter, HCV NS3 hel inh, GPR7 antagonist, HCV core dimer)
Cc1ccc(NC(=O)CSc2nc3ccccc3c3nc4ccccc4n23)cc1	none
COc1ccc(C(=O)N2CCc3ccccc32)cc1	GPR7 antagonist 17
CNC(=O)COC(=O)c1cc(-c2ccco2)nc2ccccc12	HCV core dimer 48
O=C(/C=C/c1cn(-c2ccccc2)nc1-c1cccnc1)c1ccco1	HCV core dimer 62
COc1ccc(S(=O)(=O)N2CCCCCC2)cc1C(=O)N1CCN(c2ccccc2O)CC1	none (no result: FID counter, HCV NS3 hel inh, GPR7 antagonist)
CCc1cccc(NS(=O)(=O)c2c(C)nc3sc(CC)nn3c2=O)c1	GPR7 antagonist 21
C[C@]12c3[nH]c4cc(-c5ccco5)ccc4c3CCN1C(=O)[C@@H](CC(=O)NCCCn1ccnc1)C[C@@H]2C(=O)N1CCCCC1	GRK2 inh 52 (no result: FID counter, HCV NS3 hel inh, GPR7 antagonist, HCV core dimer)
CC(C)(C)OC(=O)N1CCC(CNC(=O)c2cccs2)CC1	none (no result: DAGLB inh)
CCOc1ccc(N2C(=O)C3=C(C(c4ccc(Cl)cc4)=NCCN3)C2c2cccnc2)cc1 (stereo unspecified)	none
Cc1ccc2cccc(OCC(=O)N3CC(C)CC(C)C3)c2n1 (stereo unspecified)	GPR7 antagonist 17
COc1ccc(NC(=O)COc2cccc(-n3cnnn3)c2)cc1	none
C#CCOCCOCCOCCNc1nc(N2CCN(C(=O)[C@H](CCCCN)n3cc([C@@H](N)C(C)CC)nn3)CC2)nc(N2CCN(C(=O)[C@H](CCCCN)n3cc([C@@H](N)CO)nn3)CC2)n1 (stereo partly specified)	FID counter 66 (no result: DAGLB inh)
Cc1ccc(C)c(CN2C(=O)C3CCCN3c3ccc(S(=O)(=O)N4CCOCC4)cc32)c1 (stereo unspecified)	HCV core dimer 51 (no result: DAGLB inh)
CCOc1ccccc1CN1CCCC(C(=O)Nc2cccc(-n3cccn3)c2)C1 (stereo unspecified)	FID counter 39
CC1(C)C(=O)Nc2ccccc2N1C(=O)COC(=O)C12CC3CC(CC(O)(C3)C1)C2	HCV core dimer 57
CN(C(=O)COC(=O)C1=COCCO1)c1c(N)n(Cc2ccccc2)c(=O)[nH]c1=O	none (no result: FID counter, HCV NS3 hel inh, GPR7 antagonist)
COc1ccc(CNC(=O)C2CC(c3cccc([N+](=O)[O-])c3)=NO2)cc1 (stereo unspecified)	none
Cc1ccc(-n2cccc2/C=C2/C(=N)N3C(=NC2=O)SN=C3S(C)(=O)=O)cc1	HCV core dimer 57
O=C(NCCc1ccc2c(c1)OCO2)C1CCN(S(=O)(=O)c2ccc(Cl)cc2)CC1	none
COc1ccc2c(CC(=O)Nc3ccccc3OC)coc2c1	none
Cc1sc(NC(=O)C2CSC3(C)CCC(=O)N23)nc1-c1ccccc1 (stereo unspecified)	none (no result: FID counter, HCV NS3 hel inh, GPR7 antagonist)
C#CCOCCOCCOCCNc1nc(N2CCN(C(=O)[C@H](Cc3cc4ccccc4[nH]3)n3cc([C@@H](N)C(C)CC)nn3)CC2)nc(N2CCN(C(=O)[C@H](Cc3cc4ccccc4[nH]3)n3cc([C@@H](N)CC(C)C)nn3)CC2)n1 (stereo partly specified)	FID counter 41 (no result: DAGLB inh)
C#CCOCCOCCOCCNc1nc(N2CCN(C(=O)[C@H](CCC(=O)O)n3cc(C(N)Cc4ccc(O)cc4)nn3)CC2)nc(N2CCN(C(=O)[C@H](CCC(=O)O)n3cc(C(N)[C@H](C)CC)nn3)CC2)n1 (stereo partly specified)	none
Oc1ccc(N=C/C=C/c2ccc(Br)cc2)cc1-c1nc2ccccc2s1	GRK2 inh 41 (no result: DAGLB inh)
COc1ccc([N+](=O)[O-])cc1N(CC(O)CN1CCOCC1)S(=O)(=O)c1ccccc1 (stereo unspecified)	none
COc1ccc(S(=O)(=O)Nc2cc3c4c(c2)C(C)C(=O)N4CCC3)cc1OC (stereo unspecified)	none (no result: FID counter, HCV NS3 hel inh, GPR7 antagonist)
COc1ccc(C(=O)COC(=O)c2nc3nccc(C)n3n2)cc1F	none (no result: FID counter, HCV NS3 hel inh, GPR7 antagonist, HCV core dimer)
CC1(c2ccc(OC(F)F)cc2)NC(=O)N(CC(=O)Nc2ccc3[nH]c(=O)[nH]c3c2)C1=O (stereo unspecified)	none (no result: FID counter, HCV NS3 hel inh, GPR7 antagonist)
COc1ccc(-c2cn3nc(SCC(=O)NC4CCCCC4)ccc3n2)cc1	none
O=C1Nc2ccccc2/C1=C/c1cnc(-c2ccccc2)[nH]1	HCV core dimer 48
COc1ccc(NS(=O)(=O)c2cccc(C(=O)NNC(=O)c3cccn3C)c2)cc1	HCV core dimer 70.6
CS(=O)(=O)NCCSc1nnnn1-c1ccccc1	GPR7 antagonist 18.3
c1ccc(Cn2c(SCc3nc4ccccc4s3)nnc2-c2ccco2)cc1	HCV core dimer 50
CCc1ccc2[nH]c(=O)c(C3C(C#N)=C(N)Oc4c3ccc3cccnc43)cc2c1 (stereo unspecified)	DAGLB inh 44
C#CCOCCOCCOCCNc1nc(N2CCN(C(=O)[C@H](Cc3ccc(O)cc3)n3cc([C@@H](N)C(C)CC)nn3)CC2)nc(N2CCN(C(=O)[C@H](CCCCN)n3cc([C@@H](N)CO)nn3)CC2)n1 (stereo partly specified)	FID counter 43.7
CCN(C[C@H]1N[C@@](Cc2ccccc2)(C(=O)OC)[C@H]2C(=O)N(C)C(=O)[C@@H]12)S(=O)(=O)c1ccc(-c2ccccc2)cc1	none (no result: FID counter, HCV NS3 hel inh, GPR7 antagonist, HCV core dimer)
Cc1ccc(C(C)(C)NC(=O)C2CCC(=O)N(Cc3ccccc3F)C2)cc1 (stereo unspecified)	none
C#CCOCCOCCOCCNc1nc(N2CCN(C(=O)[C@H](Cc3ccc(O)cc3)n3cc([C@@H](N)C(C)CC)nn3)CC2)nc(N2CCN(C(=O)[C@H](CCCCN)n3cc([C@@H](N)CC(C)C)nn3)CC2)n1 (stereo partly specified)	FID counter 42.9 (no result: DAGLB inh)
CCCc1nc2sc3ccccc3c(=O)c2c(=O)n1Cc1ccc(OC)cc1	none (no result: DAGLB inh)
CCc1ccc(-n2cccc2/C=C2/C(=N)N3C(=NC2=O)SN=C3S(C)(=O)=O)cc1	HCV core dimer 49
O=C1N=c2ccccc2=C1c1sc(Nc2cccc(O)c2)nc1O	FID counter 39
CN(C)C(=S)Nn1c(-c2ccccc2)nc2ccccc2c1=O	none
